Assay [1] relates to Vero. In words: Cytotoxicity against african green monkey Vero cells at lag phase of growth after 48 hrs by MTT assay. Format: cell-based, Chlorocebus sabaeus. The gist of the method: (§1)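 Monolayers grown in DMEM with 5% fetal calf serum and penicillin-streptomycin at 37 °C, 5% CO2. 2×10^4 cells/well in lag or log phase were exposed for 48 h to a concentration series of compounds predissolved in DMSO. MTT formazan was dissolved in DMSO and read at 550 nm. IC50 taken from the curve; three independent experiments.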
On the technique in general: Formazan colour is commonly taken as a measure of viable cells.

Assay [2] relates to MCF7. In words: Cytotoxicity against human MCF7 cells at lag phase of growth after 48 hrs by MTT assay. Format: functional, cell-based. The essentials: as §1
In a further assay the test system is Escherichia coli. In words: Antibacterial activity against Escherichia coli ATCC 9637 after 24 hrs by broth dilution assay. Format: functional. The conditions noted are these: ATCC 9637, 24 h. The essentials:
(§2)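 Microdilution in nutrient broth at 37 °C, about (1-5) × 10^5 cfu/mL inoculum, compounds in DMSO (≤1% v/v, matched DMSO controls), in triplicate. Growth followed by OD550. Wells without visible growth after 24 h on a rotary shaker were subcultured in duplicate onto nutrient agar and colonies counted after overnight incubation. MIC is the lowest concentration inhibiting growth at 24 h.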
(In general: Broth dilution looks for growth in wells or tubes with falling amounts of substance.)

The subject of another assay is Candida albicans. In words: Antibacterial activity against Candida albicans CECT 170 after 24 hrs by broth dilution assay. Format: functional. The note with it: CECT 1039, 24 h, in the assay text read “CECT 1039” for “CECT 170”. The gist of the method: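 Yeast grown in Sabouraud liquid medium at 37 °C. Microdilution in triplicate, about (1-5) × 10^5 cfu/mL, DMSO ≤1% v/v with matched controls. OD550 followed. Clear wells at 24 h were plated in duplicate on Sabouraud agar and counted after overnight incubation. MIC is the lowest concentration inhibiting growth.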

In assay [3] the test system is Vero. In words: Cytotoxicity against african green monkey Vero cells at exponential phase of growth after 48 hrs by MTT assay. The assay is classed as cell-based, Chlorocebus sabaeus. The gist of the method: as §1
The subject of assay [4] is MCF7. In words: Cytotoxicity against human […] cells at exponential phase of growth after 48 hrs by MTT assay. The assay is classed as functional, cell-based. The essentials:
as §1

The test system of assay [5] is HEp-2. In words: Cytotoxicity against human Hep2 cells at lag phase of growth after 48 hrs by MTT assay. The assay is classed as functional, cell-based. The gist of the method: as §1
The subject of assay [6] is A549. In words: Cytotoxicity against human A549 cells at exponential phase of growth after 48 hrs by MTT assay. The assay is classed as functional, cell-based. The essentials: as §1
The test system of assay [7] is A549. In words: Cytotoxicity against human A549 cells at lag phase of growth after 48 hrs by MTT assay. Format: functional, cell-based. The essentials:
as §1

Assay [8] concerns Staphylococcus epidermidis. In words: Antibacterial activity against Staphylococcus epidermidis ATCC 14990 after 24 hrs by broth dilution assay. The assay is classed as functional. The conditions noted are these: Staphylococcus epidermidis, ATCC 14990, 24 h; read-out: MIC. The gist of the method:
as §2

For assay [9], the system named is HeLa. In words: Cytotoxicity against human HeLa cells at exponential phase of growth after 48 hrs by MTT assay. The assay is classed as functional, cell-based. The gist of the method:
as §1

A further assay concerns Salmonella. In words: Antibacterial activity against Salmonella CECT 4569 after 24 hrs by broth dilution assay. The conditions noted are these: CECT 4569, 24 h. The assay is classed as functional. The gist of the method: as §2
In the next assay the test system is Proteus mirabilis. In words: Antibacterial activity against Proteus mirabilis CECT 170 after 24 hrs by broth dilution assay. The assay is classed as functional. The note with it: CECT 170, 24 h. The gist of the method: as §2
A further assay concerns Bacillus cereus. In words: Antibacterial activity against Bacillus cereus ATCC 21772 after 24 hrs by broth dilution assay. The note with it: Bacillus cereus, ATCC 21772, 24 h. The assay is classed as functional.
In the next assay the test system is Staphylococcus aureus. In words: Antibacterial activity against Staphylococcus aureus ATCC 6538 after 24 hrs by broth dilution assay. Format: functional. The note with it: Staphylococcus aureus, ATCC 6538, 24 h; read-out: MIC.
A further assay concerns Pseudomonas aeruginosa. In words: Antibacterial activity against Pseudomonas aeruginosa AK958 after 24 hrs by broth dilution assay. Format: functional. The note with it: AK958, 24 h. The gist of the method:
as §2

Assay [10] has as its system HEp-2. In words: Cytotoxicity against human Hep2 cells at exponential phase of growth after 48 hrs by MTT assay. The assay is classed as functional, cell-based. The essentials: as §1
A further assay deals with Bacillus subtilis. In words: Antibacterial activity against Bacillus subtilis ATCC 6051 after 24 hrs by broth dilution assay. Format: functional. The conditions noted are these: Bacillus subtilis, ATCC 6051, 24 h; read-out: MIC.
In assay [11] the test system is HeLa. In words: Cytotoxicity against human HeLa cells at lag phase of growth after 48 hrs by MTT assay. Format: functional, cell-based. The essentials:
as §1

Assay [12] deals with Mycolicibacterium smegmatis. In words: Antibacterial activity against Mycobacterium smegmatis ATCC 19420 after 48 hrs by broth dilution assay. The assay is classed as functional. The note with it: ATCC 19420, 48 h. The essentials:
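Brain heart infusion broth with 0.06% Tween 80, 37 °C on a rotary shaker, inoculum about (1-5) × 10^5 cfu/mL, DMSO ≤1% v/v with matched controls, in triplicate. OD550 monitored.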

For a further assay, the system named is Enterococcus faecalis. In words: Antibacterial activity against Enterococcus faecalis ATCC 29212 after 24 hrs by broth dilution assay. The assay is classed as functional. The conditions noted are these: ATCC 29212, 24 h. The gist of the method:
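Microdilution in brain heart infusion broth, shaken at 37 °C, about (1-5) × 10^5 cfu/mL start, DMSO ≤1% v/v with matched controls, in triplicate. OD550 read. Clear wells at 24 h were subcultured in duplicate onto brain heart infusion agar and counted after overnight incubation. MIC is the lowest concentration giving growth inhibition.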

Where [13] appears, read: Chlorocebus sabaeus, Vero, 48 h, read-out: IC50.
The mark [14] stands for this setting: Homo sapiens, MCF7, 48 h, read-out: IC50.
Where [15] appears, read: Homo sapiens, HEp-2, 48 h, read-out: IC50.
Setting [16] is: Homo sapiens, A549, 48 h, read-out: IC50.
[17] abbreviates: Homo sapiens, HeLa, 48 h, read-out: IC50.

Experimental findings from ChEMBL document CHEMBL1154249, “Semisynthesis and biological evaluation of abietane-type diterpenes. Revision of the structure of rosmaquinone” (J Nat Prod, 2009) are described below.

Each structure is given as a SMILES string. In brackets after ≈: the same amount, converted by molar mass.

On to `CO[C@H]1C2=C(C(=O)C(=O)C(C(C)C)=C2)[C@@]23CCCC(C)(C)[C@@H]2[C@@H]1OC3=O` [ROSMAQUINONE B], for which the IC50 (commonly the point on the concentration scale where inhibition reaches its midpoint) in the assay with Vero [1] (setting [13]) was > 60 µM; in the assay with MCF7 [2] (setting [14]) it was 43.3 µM; with Vero [3] (setting [13]), > 60 µM; in the assay with MCF7 [4] (setting [14]), 22.1 µM; in the assay on HEp-2 [5] (setting [15]) it was 42.5 µM; in the assay with A549 [6] (setting [16]) it was 25.4 µM. Also, the IC50 with A549 [7] (setting [16]) was > 60 µM; in the assay with HeLa [9] (setting [17]), 33.8 µM; with HEp-2 [10] (setting [15]), > 60 µM; with HeLa [11] (setting [17]), 36 µM. The MIC (usually the lowest concentration found to suppress growth) was > 40 µg/mL in the assay on Escherichia coli; > 40 µg/mL against Candida albicans; > 40 µg/mL in assay [8]; > 40 µg/mL in the assay on Salmonella; > 40 µg/mL against Proteus mirabilis; 20 µg/mL (≈ 55.8 µM) with Bacillus cereus. In addition, the MIC is 40 µg/mL (≈ 112 µM) in the assay with Staphylococcus aureus; > 40 µg/mL in the assay on Pseudomonas aeruginosa; 20 µg/mL (≈ 55.8 µM) in the assay with Bacillus subtilis; > 40 µg/mL in assay [12]; > 40 µg/mL in the assay with Enterococcus faecalis.

As to `CC(C)c1cc2c(c(O)c1O)[C@@]13CCCC(C)(C)[C@@H]1[C@H](OC3=O)[C@@H]2OCc1ccccc1`, the IC50 result in the assay with Vero [1] (vero), in the assay on MCF7 [2] (mcf7), in the assay on Vero [3] (vero), in the assay on MCF7 [4] (mcf7), with HEp-2 [5] (hep-2) and in the assay with A549 [6] (a549) was “Not Active” throughout. The 50% inhibitory concentration (IC50) entry with A549 [7] (a549), with HeLa [9] (hela), in the assay with HEp-2 [10] (hep-2) and with HeLa [11] (hela) was “Not Active” each time. In addition, the MIC in the assay with Escherichia coli was > 40 µg/mL; in the assay on Candida albicans it was > 40 µg/mL; in assay [8] it was > 40 µg/mL; with Salmonella, > 40 µg/mL; with Proteus mirabilis, > 40 µg/mL; against Bacillus cereus, 10 µg/mL (≈ 22.9 µM). In addition, the MIC is > 40 µg/mL in the assay on Staphylococcus aureus; > 40 µg/mL against Pseudomonas aeruginosa; 20 µg/mL (≈ 45.8 µM) in the assay on Bacillus subtilis; > 40 µg/mL in assay [12]; > 40 µg/mL in the assay with Enterococcus faecalis.

With `CC(C)c1cc2c(c(O)c1O)[C@@]13CCCC(C)(C)[C@@H]1C[C@@H]2OC3=O` [CARNOSOL], the IC50 in the assay on Vero [1] (setting [13]) was > 60 µM; in the assay with MCF7 [2] (setting [14]), 40.9 µM; in the assay with Vero [3] (setting [13]) it was 51.5 µM; with MCF7 [4] (setting [14]), 44.5 µM; in the assay with A549 [6] (setting [16]) it was 47 µM; in the assay with A549 [7] (setting [16]), > 60 µM. Moreover, the values for the IC50 with HeLa [9] (setting [17]) and with HeLa [11] (setting [17]) were > 60 µM and 43.9 µM, respectively. Also, the MIC against Escherichia coli is > 40 µg/mL; in the assay with Candida albicans, 20 µg/mL (≈ 60.5 µM); in assay [8] it was 5 µg/mL (≈ 15.1 µM); in the assay on Salmonella, > 40 µg/mL; against Proteus mirabilis, > 40 µg/mL; against Bacillus cereus, 5 µg/mL (≈ 15.1 µM). Moreover, the MIC with Staphylococcus aureus is 25 µg/mL (≈ 75.7 µM); against Pseudomonas aeruginosa it was > 40 µg/mL; in the assay with Bacillus subtilis it was 4 µg/mL (≈ 12.1 µM); in assay [12], > 40 µg/mL; against Enterococcus faecalis it was > 40 µg/mL.

Regarding `CC(C)C1=CC2=C[C@H]3OC(=O)[C@@]4(CCCC(C)(C)[C@H]34)C2=C(O)C1=O` [SAGEQUINONE METHIDE A], the IC50 in the assay on Vero [1] (setting [13]) was > 60 µM; in the assay with MCF7 [2] (setting [14]), 46 µM; with Vero [3] (setting [13]), > 60 µM; in the assay with MCF7 [4] (setting [14]) it was 26.8 µM; in the assay with HEp-2 [5] (setting [15]) it was 32 µM; with A549 [6] (setting [16]) it was 26.5 µM. Also, the IC50 with A549 [7] (setting [16]) was > 60 µM; with HeLa [9] (setting [17]) it was 9.5 µM; in the assay with HEp-2 [10] (setting [15]), 19.2 µM; in the assay on HeLa [11] (setting [17]), 14 µM. For the same compound, the MIC with Escherichia coli is > 40 µg/mL; with Candida albicans, > 40 µg/mL; in assay [8], 40 µg/mL (≈ 122 µM); with Salmonella, > 40 µg/mL; against Proteus mirabilis it was > 40 µg/mL; in the assay on Bacillus cereus, 10 µg/mL (≈ 30.4 µM). Moreover, the MIC with Staphylococcus aureus was 20 µg/mL (≈ 60.9 µM); against Pseudomonas aeruginosa, > 40 µg/mL; with Bacillus subtilis, 10 µg/mL (≈ 30.4 µM); in assay [12], > 40 µg/mL; in the assay on Enterococcus faecalis it was > 40 µg/mL.
